These results are taken from PubChem BioAssay AID504383 (The Scripps Research Institute Molecular Screening Center, 2011).

The whole screen tested about 2,500 compounds, of which about 1,200 (48%) were called active. So high a share suggests a set chosen from earlier hits. The list shows a part of the results. A number with no mark means an inactive call.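 How the source made its calls: active means mean activation above the low control average plus 3 SD, as set in the primary screen (cut at about 12% in these data); inactive means the rest.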

This assay addresses Troponin I, cardiac muscle (Homo sapiens) + Troponin T, cardiac muscle (Homo sapiens) + Troponin C, slow skeletal and cardiac muscles (Homo sapiens) (UniProt P19429+P45379+P63316). Kind of assay: cardiac RTF calcium sensitivity activators, confirmation, biochemical, IANBD-TnC fluorescence, triplicate (AID 504383).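 Further: 0% = DMSO at 0.472 mM calcium and 100% = DMSO at 2.9 mM calcium.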 Particulars: IANBD-labeled cardiac RTF, Ca2+ sensitivity fluorescence; at 7.2 µM; active compounds read high; scaled from EC20 to saturating calcium; tested at EC20 calcium, 0.472 mM. Summed up:
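material = labelled regulated thin filaments | probe or stimulus = Ca2+ 0.472 mM, EC20 level | dosing = single nominal compound dose of 7.2 µM | schedule = 15 min at 25 °C | signal = fluorescence intensity of labelled filaments | evaluation = fluorescence gain scaled between EC20 and EC100 calcium controls | benchmarks = low control EC20 calcium, high control EC100 calcium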
Regarding `CCCC(NC(=O)CCc1c(C)c2cc3c(-c4ccccc4)coc3cc2oc1=O)C(=O)O` (centres undefined), the activation is 181% (active). `COc1cc(/C=C/c2sc3ccccc3[n+]2CCCS(=O)(=O)[O-])ccc1O`: the activation was 7.82%.

For the compound `COc1cccc(C2C=C(c3ccc(Br)s3)Nc3ncnn32)c1OC` (centres undefined), the activation is 5.02%.

With `O=C(Nc1nc2c(s1)CN(Cc1ccccc1)CC2)c1cccc(S(=O)(=O)N2CCc3ccccc32)c1`, the activation was 5.41%. The result for `O=C(C1=C[C@@H](c2ccc(Br)cc2)C[C@@H](OCc2ccc(CO)cc2)O1)N1CCN(Cc2ccc3c(c2)OCO3)CC1` reads 4.22%; that for `Cn1nc(NC(=O)C2CCC2C(=O)O)c2c(F)cccc21` (centres undefined), 52.9% (active); that for `COc1ccc(C2C(C(=O)c3cccs3)=C(O)C(=O)N2c2nnc(C)s2)cc1OC` (centres undefined), 7.86%. The result for `O=c1ccc2cc3c4c(c2o1)CCCN4CCC3` reads 33.6% (active); that for `CCNC(=O)/C(C#N)=C/c1c(N2CCN(Cc3ccc4c(c3)OCO4)CC2)nc2c(C)cccn2c1=O`, 9.67%; that for `COc1ccc2nc(-c3ccccn3)[nH]c2c1`, 93.2% (active). The result for `Oc1[nH]c2ccccc2c1N=Nc1cccc(Cl)c1` reads 7.29%; that for `CCOc1c2ccc(C(=O)NCCc3cccs3)cc2nn1CC`, 9.3%.

Regarding `CCn1c(O)c(/C=N/NC(=O)c2ccncc2)c(=O)n(CC)c1=S`, the activation is 10.1%. `O=C1S/C(=C/c2ccc(N3CCOCC3)o2)C(=O)N1Cc1ccc(F)cc1`: the activation is 54.8% (active). With `CC(=O)n1cc(CO)c2ccccc21`, the activation was 262% (active). For the compound `CCC(C)(C)n1nnnc1C(c1ccc(C)cc1)N1CCN(C(=O)c2ccco2)CC1` (centres undefined), the activation was 4.34%. The result for `Cc1nnc(-c2ccccc2)c(=O)n1/N=C/c1c(O)ccc2ccccc12` reads 5.78%; that for `CCOc1cc(N2CCOCC2)c(OCC)cc1NC(=O)CCS(=O)(=O)c1ccc(Cl)cc1`, 72% (active). On to `Cc1ccc(NC(=O)COc2ccc(/C=N/NC(=O)CSCc3ccccc3)cc2)cc1`, for which the activation is 58.9% (active). The result for `OCC[n+]1ccc(/C=C/c2c[nH]c3ccccc23)cc1` reads 6.81%; that for `Cn1cc(/C=C/c2cc[n+](C)cc2)c2cc(Cl)ccc21`, 3.84%; that for `O=C(Nc1ccc(Cl)cn1)C1CCN(S(=O)(=O)c2cccs2)CC1`, 242% (active). For the compound `CC(=O)c1cccc(NC(=O)Cn2nc(-c3ccccc3Cl)ccc2=O)c1`, the activation was 11.2%. For `Cc1ccc(CCC(=O)Nc2cc(Cl)ccc2Cl)o1`, the activation was 7.16%. On to `COC(=O)c1ccc(CSc2nnc(NCc3ccccc3)s2)o1`, for which the activation was 17.8% (active).

`CCn1nnnc1SCC(=O)N1CCCc2ccccc21`: the activation was 10.8%.

Take `CCOC(=O)COn1c(=O)c(-c2cc3ccccc3o2)[n+]([O-])c2ccccc21`: the activation was 2.03%.

In the case of `COc1ccc(NC(=O)C(c2ccc(C)cc2)N(C)C(=O)Cc2cccs2)cc1` (centres undefined), the activation is 6.31%.

Regarding `Cc1c(CN2CCCC(C)C2)c(O)n(CCO)c(=O)c1C#N` (centres undefined), the activation is 11.9% (active). As to `C[C@H](CO)NC(=O)[C@@H]1C[C@H]1[C@@H](NP(=O)(c1ccccc1)c1ccccc1)c1ccccc1`, the activation was 1.68%. As to `Cc1ccc(-c2ccc(CO)o2)cc1N`, the activation is 92.6% (active). For `COc1cccc(CNC(=O)CCS(=O)(=O)c2cc3c(cc2C)NC(=O)CO3)c1`, the activation is 7.4%. For the compound `O=C1c2ccccc2C(=O)N1CC1=NCCc2ccccc21`, the activation is 11.2%. In the case of `C=COc1ccc(N2C(=O)c3ccccc3OC2C)cc1` (centres undefined), the activation is 32.1% (active). For `CCCC(CCC(=O)Nc1ccc(S(N)(=O)=O)cc1)C(=O)O` (centres undefined), the activation is 8.1%. Regarding `CC(C)OC(=O)CN1C(=O)S/C(=C/c2ccc(N3CCCCC3)o2)C1=O`, the activation is 13% (active).

As for `Cc1ccc(N2C3=C(C(=O)CC(C)(C)C3)C(c3cn(C)nc3C)C3=C2CC(C)(C)CC3=O)cc1`, the activation is 35.1% (active). The result for `Cc1c(C(=O)NC2CC2)oc2ccccc12` reads 7.6%; that for `Cc1ccc(/C=C2\Oc3c(ccc(O)c3CN3CCN(C)CC3)C2=O)cc1`, 1.83%. Take `Cc1ccc(NC(=O)O/N=C/c2ccc(F)cc2)cc1`: the activation was 8.78%. The result for `Cc1cc(Br)ccc1SCC(=O)OCC(=O)Nc1ccccc1C#N` reads 9.13%; that for `COc1cc2c(cc1NC(=O)COC(=O)/C=C/c1ccc([N+](=O)[O-])cc1)oc1ccccc12`, 4480% (active); that for `CC1CCN(c2ccc3c(c2)S(=O)(=O)c2cccc(C(=O)NCc4cccc(F)c4)c2C3=O)CC1`, 8.22%. As for `O=C(NCc1cccc(C(F)(F)F)c1)c1cccc2c1C(=O)c1ccc(N3CCC(Cc4ccccc4)CC3)cc1S2(=O)=O`, the activation was 8.69%. Turning to `Cc1nc(-c2ccc(C#N)cc2)cs1`, the activation was 8.7%. To `Cc1ccc(N2C(=O)c3cccc4c(N)ccc(c34)C2=O)c2cccnc12` belongs 9.53%; to `CCOc1ccc(CNC(=O)c2ccc(Sc3ccc(Cl)cc3)c(NC(C)=O)c2)cc1`, 16.5% (active). As to `Cc1ccc(Cn2c(Sc3nnc(C)s3)nc3c2c(=O)[nH]c(=O)n3C)cc1`, the activation is 108% (active). For `CN1CCS/C1=C\C=C1/SC(=S)N(CC(=O)O)C1=O`, the activation is 12.1% (active). `CCOC(=O)Cc1csc(N(C)C)n1`: the activation is 10.1%. The result for `COc1cc(Cl)c(S(=O)(=O)NCc2ccccn2)cc1Cl` reads 7.75%; that for `COc1ccc(C(=O)NCC(=O)N2CCN(C(=O)c3ccco3)CC2)cc1OC`, 47.6% (active); that for `Cc1ccc(-n2nnnc2C(=Cc2ccc(N(C)C)cc2)c2nnnn2-c2ccc(C)cc2)cc1`, 14.4% (active). The result for `CC1CN/C(=C\C(=O)c2ccc(Br)cc2)C(=O)N1` (centres undefined) reads 2.08%; that for `CCn1nc(-c2ccccc2)c2nc3ccccc3nc21`, 26.2% (active); that for `CCOC(=O)Cc1csc(CC(N)=O)n1`, 4.59%. The result for `C/C(=N/Nc1ccnc2cc(Cl)ccc12)c1ccc(N)cc1` reads 18.9% (active); that for `COc1ccc(OC)c(NC(=O)c2cc(S(=O)(=O)N(C)C)ccc2N2CCCC2)c1`, 7.08%.

As for `Nc1ccc(S(N)(=O)=O)cc1N`, the activation is 600% (active).

For `CC1=NN(C(=O)c2ccc(Cn3ccc([N+](=O)[O-])n3)cc2)C(O)(C(F)(F)F)C1` (centres undefined), the activation was 18.8% (active). Take `O=C(NCc1ccccc1Cl)c1ccc2nc[nH]c2c1`: the activation was 6.6%. To `COCCN(C(=O)CN1CCCc2ccccc21)c1c(N)n(Cc2ccccc2)c(=O)[nH]c1=O` belongs 18.8% (active); to `CCCCN1C(=O)/C(=C/C=C2\SCCN2C)SC1=S`, 7.61%; to `Cc1ccc(-c2nc(N)n(C(=O)c3cccnc3)n2)cc1`, 148% (active). As for `CN(CC(=O)NCc1ccco1)S(=O)(=O)c1cccc2cccnc12`, the activation was 32.8% (active).

`CC1(C)CC(=O)C(C=Nc2cc(C(=O)c3ccccc3)ccc2N)=C(O)C1`: the activation was 32% (active). Regarding `O=C(NCCOc1ccccc1Cl)C(=O)Nc1ccccc1`, the activation is 11.1%.

Turning to `CCNC(=O)NNC(=O)C1CC(c2cccs2)=NO1` (centres undefined), the activation is 4.43%. The result for `Cn1c(-c2ccc(C=O)s2)nc2c3ccccc3c3ccccc3c21` reads 25.8% (active).

As to `COc1ccc(C2c3ccc(O)cc3Oc3ncn(Cc4ccccc4)c(=N)c32)cc1OC` (centres undefined), the activation was 2.66%. Take `O=S(=O)([N-]c1nc2ccccc2nc1-[n+]1ccc(-c2ccncc2)cc1)c1ccccc1`: the activation is 4.89%.

With `O=C(NN1C(=O)/C(=C/c2ccc(O)cc2)SC1=S)c1cccc(O)c1`, the activation is 12.5% (active). To `O=C(CSc1ccc(-c2cccs2)nn1)N1CCCCC1` belongs 0.96%.

Consider `C=CCn1c(=O)[nH]c2nc3cc(N=CN(C)C)c(C)cc3nc2c1=O`, for which the activation was 69.7% (active). The result for `O=C(CSc1ccc(Cl)cc1)Nc1cccc(NC(=O)c2ccco2)c1` reads 9.78%. For `Cc1nnc(N/N=C/c2ccc(O)c([N+](=O)[O-])c2)[nH]c1=O`, the activation is 35.2% (active). As to `O=C(O)CN1C(=O)c2cccc3c(Br)ccc1c23`, the activation was 89% (active). The result for `CCNC(=O)COc1ccc(-c2ccccc2)cc1` reads 4.33%; that for `COc1ccc2[nH]c3c(c2c1)CCN1C(=O)C(CC(=O)NCCCn2ccnc2)C[C@H](C(=O)N2CCCCC2)[C@@]31C` (some centres undefined), 6.39%; that for `Cc1cc(C(=O)COc2cccc3cccnc23)c(C)n1C`, 60.1% (active). `CCC(=O)N1CCC2(CC1)Oc1ccc(Cl)cc1C(=O)C21CC(c2cccnc2)=NO1` (centres undefined): the activation was 19.6% (active). To `C=CCNc1oc(COc2ccc(C)cc2)nc1C#N` belongs 25.2% (active); to `CC(C)c1ccc(OCC(=O)NC(Cc2c[nH]c3ccccc23)C(=O)O)cc1` (centres undefined), 4.54%. To `O=C(COC(=O)/C=C/c1ccc(Cl)cc1)NCCN1C(=O)CSC1=O` belongs 4.03%. With `CCOc1ccc(N2C(=O)CC(SCc3nc4ccccc4[nH]3)C2=O)cc1` (centres undefined), the activation was 16.2% (active). `Cc1ccc(N=C2NC(=O)/C(=C/c3cn(C)c4ccccc34)S2)cc1C`: the activation is 6.33%. On to `Nc1nc2ccccc2n1CCOc1ccc(Br)cc1`, for which the activation is 12.1% (active). On to `O=C(/C=C/c1nc2ccccc2s1)N1CCCCCC1`, for which the activation is 35% (active). With `Cc1ccc(NC(=O)CSc2nnc(-c3cccnc3)s2)cc1`, the activation was 678% (active). Take `COc1cc(/C=N/NC(=O)c2cc(-c3ccccc3Cl)nc3ccccc23)cc(OC)c1O`: the activation is 15.8% (active). The result for `COc1ccc(Nc2cc(C)nc3ccc(OC)cc23)cc1` reads 4.34%; that for `CCCCOC(=O)Nc1nnc(C(C)C)s1`, 617% (active); that for `COc1cc(/C=C(/C#N)C(=O)NCCCc2ccccc2)ccc1OCC(=O)O`, 11.5%. On to `CC(=O)N1CCc2c(sc(NC(=O)C3CCCN3S(=O)(=O)c3cccs3)c2C(N)=O)C1` (centres undefined), for which the activation was 39.1% (active).
